Test results reported in ChEMBL document CHEMBL4513216, “Probing the Open Global Health Chemical Diversity Library for Multistage-Active Starting Points for Next-Generation Antimalarials” (ACS Infect Dis, 2020).

Assay: Toxicity liver stage against HepG2, at 10uM
Type: cell-based
Design: test concentration 10 uM, cell line HepG2-A16-CD81EGFP
Conditions: human, HepG2-A16-CD81EGFP cells; read-out: INHIBITION
Outline: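 Uninfected HepG2-A16-CD81EGFP cells, 3 × 10^3 per well, 1536-well, plated on prespotted compound at 10 μM final, parasite-free screening media added to match infected plates; puromycin 10 μM positive, DMSO 0.5% negative; run in parallel with 48 h PbLuc assay at 37 °C, 5% CO2; viability by CellTiter-Glo luminescence, normalized to controls.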

| SMILES | cytotoxicity at 10 µM [%] |
| --- | --- |
| CN(C)C(=O)CCNC(=O)Nc1sc2ccccc2c1Cl | 6.14 |
| CN(C)C(=O)COC[C@]12COC[C@H]1CN(CCc1ccccc1)C2 | -1.69 |
| Cn1nccc1C(=O)N1CCOC(Cc2cccc(C(F)(F)F)c2)C1 (stereo not given) | 5.52 |
| CNc1ncc(C(=O)N2CCC3(CC2)Nc2ccccc2NC3=O)cn1 | 1.02 |
| Cc1cc(C(=O)NCC(=O)N2CCOCC2)nn1C(C)(C)C | -3.44 |
| c1cnc(N2CCN3C[C@H](Oc4cncnc4)C[C@H]3C2)nc1 | 7.97 |
| COc1ccnc(CNc2cc(C3CC3)ncn2)c1 | -7.64 |
| COC(=O)[C@H]1CN(C(=O)c2cscn2)C[C@@H]1c1ccc(F)cc1 | -26.3 |
| Cc1cccc(CN2C(=O)CC[C@@H]3[C@H]2CCN3Cc2ccc(C)s2)n1 | 5.45 |
| CCOCCC(=O)NCC1CCCO1 (stereo not given) | 6.56 |
| CN(CCNc1cc(N2CCCC2CO)ncn1)Cc1ccccc1 (stereo not given) | 15.7 |
| CCc1nc(CN2CCCN(c3cnc4ccccc4n3)CC2)no1 | 22 |
| COc1ccc(Cc2cccc(C3CCN(C)CC3)n2)cc1 | 0.153 |
| CCc1nc(CC(=O)N2CCn3c(CC)nnc3C2)cs1 | -11.4 |
| C[C@@H]1CN(C2(C(=O)N(C)C)Cc3ccccc3C2)C[C@H](C)O1 | -5.19 |
| c1nc(N2CCCC2)ncc1CN1CCCC(CN2CCCCC2)C1 (stereo not given) | -5.45 |
| CC1CN(CC(=O)Nc2ccncc2)CCN1Cc1nccn1C (stereo not given) | -13.7 |
| COC(=O)N1CCCC(C(=O)N2CCCCC2)C1 (stereo not given) | -8.58 |
| CCOc1ccnc(N2CCN(C(=O)c3cc[nH]n3)CC2)n1 | 8.82 |
| CS(=O)(=O)NCC(=O)NC(Cc1ccccc1)C1CCCC1 (stereo not given) | 0.69 |
| O=C(NC1CCCC1)c1cc(Cn2cnc3ccccc32)on1 | 4.51 |
| CC(C)C1CCC(N2CCN(CCCS(C)(=O)=O)CC2)CC1 (stereo not given) | 0.803 |
| O=C(O)COc1ccc(CN2CCCC(Cc3cccnc3)C2)cc1 (stereo not given) | -4.98 |
| CCOc1cccc(CSC(C)c2nc(C)no2)n1 (stereo not given) | -22.6 |
| COc1ccc(C(=O)N2CC[C@@H](N3CCC(O)CC3)[C@H](O)C2)cc1C | -8.1 |
| N#CCCN(Cc1ccco1)C(=O)c1ccc(OCC2CC2)cc1 | -5.87 |
| Cc1nc(CNc2ccccc2CCC(F)(F)F)cs1 | -8.47 |
| Cc1cccc(CNC2CC3(CCN(CCO)CC3)c3ccccc32)n1 (stereo not given) | -110 |

| SMILES | cytotoxicity at 10 µM [%] |
| --- | --- |
| COCCN(C)c1ccc(NCc2ccsc2)nc1 | -5.2 |
| NC(=O)c1cnc(-c2ccccc2)nc1CCNC(=O)CN1CCCC1 | -1.25 |
| CNc1cc(C)nc(C2COCCN2CCc2ccccc2)n1 (stereo not given) | 2.52 |
| CN1C(=O)CCCC12CCCN(Cc1cccs1)C2 (stereo not given) | -0.302 |
| Cc1cc(C)n(C2CCN(Cc3nc4ccccc4n3C)CC2)n1 | 1.64 |
| O=C(O)c1cc(S(=O)(=O)Nc2cc(F)cc(F)c2)cc2c1OCCO2 | -12.6 |
| Cc1ccc(S(=O)(=O)N2CCC3(CC(C(=O)NCC(C)C)=NO3)C2)cc1 (stereo not given) | -0.819 |
| COc1ccc(NC(=O)C2OC(c3cccs3)=NN2C(C)=O)cc1 (stereo not given) | -1.6 |
| CN(CC(=O)N1CCCCC1c1nc(C(C)(C)C)cs1)C1CC1 (stereo not given) | -2.77 |
| COc1c(C2CCCN2C(=O)c2c(C)noc2C)c(C)nn1C (stereo not given) | 0.471 |
| CC(C)Nc1nc2c(cc1C(=O)NCC1CC1)CCN(C)CC2 | -5.72 |
| O=C(NCC(CO)Cc1cccc(OC(F)(F)F)c1)c1cnccn1 (stereo not given) | 7.66 |
| COC(=O)c1ccc(C(=O)NCc2ccc(Br)cc2)cn1 | -23.2 |
| CN(C)C(=O)c1nn(C)c2c1CN(Cc1cccs1)C2 | 4.9 |
| O=C(CSc1ccc2c(c1)OCCO2)NS(=O)(=O)c1cccnc1 | -5.72 |
| CCn1ccc(CNC(=O)c2cc(OC)cc(OC)c2)n1 | 8.66 |
| CN(Cc1ccco1)[C@@H]1CN(C(=O)c2ccnnc2)[C@@H]2CCCO[C@H]12 | -7.93 |
| CC(C)c1nccc(CN2CCC(O)(CN3CCCCC3)C2)n1 (stereo not given) | -1.95 |
| CNc1nc(CNC(=O)Nc2ccc(OC(C)C)cc2F)cs1 | 61.2 |
| Cc1cnn(CC(=O)N2CCC(Nc3ccc(C)nn3)CC2)c1 | -21.2 |
| CCOc1cc(-c2cc(=O)n3c(n2)CCCCC3)ccc1O | 1.32 |
| CCCc1c(C(=O)N2CCN(Cc3ccccn3)CC2)cnn1C | -1.96 |
| Cc1nc(C)n(CC2CN(CCc3cccs3)CCO2)n1 (stereo not given) | 7.12 |
| O=C(c1ccc(=O)[nH]c1)N1CCCC2(C=Cc3ccccc3O2)CC1 (stereo not given) | 12.5 |
| CN(C)C(CNC(=O)CCNC(=O)OCC(F)(F)F)c1ccsc1 (stereo not given) | -45.2 |
| CC1CCCN(CC(=O)N2CCC(c3ncc4c(n3)CCNC4)CC2)C1 (stereo not given) | 7.62 |
| Cc1cccc2c1nc(COCC(=O)O)n2-c1ccc(N)nc1 | 1.77 |
